Assay results published in ChEMBL document CHEMBL1126298, “New triazine derivatives as potent modulators of multidrug resistance” (1992).

Tests used:
KB [1] = assay: Increase in adriamycin uptake in modulator-treated cells relative to untreated KB-A1 cells at a concentration of 5 uM; assay type: functional, Homo sapiens
Method in brief: (§1)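 DC-3F/AD or KB-A1 cells (5 × 10⁶/mL) were incubated at 37 °C for 5 h with 50 μM adriamycin plus modulator (2.5–10 μM range). ADR fluorescence of 10 000 cells was read by flow cytometry at 4 °C with 488 nm argon-laser excitation. The value is the increase in mean fluorescence of treated cells over untreated cells.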

DC3F/AD [2] = assay: Percent of cell viability remaining after incubating the cells with the modulator alone a concentration of 5 uM; assay type: functional, Cricetulus griseus
Method in brief: (§2)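 Cells were grown with modulator alone for 4 days under the same conditions as the chemosensitivity assay, and read by MTT. Viability = (absorbance with modulator/absorbance of control cells) × 100. "tox" marks viability below 25%.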

DC3F/AD [3] = assay: Increase in adriamycin uptake in modulator-treated cells relative to untreated cells at a concentration of 10 uM; assay type: functional, Cricetulus griseus; method in brief: as §1
DC3F/AD [4] = assay: In vitro activity in DC-3F/AD cell line(Ratio of IC50(actinomycin D alone) / IC50(actinomycin D + modulator) at a concentration of 5 uM
DC3F/AD [5] = assay: Increase in adriamycin uptake in modulator-treated cells relative to untreated cells at a concentration of 5 uM; assay type: functional, Cricetulus griseus; method in brief: as §1
KB [6] = assay: In vitro activity in KB-A1 cell line activity expressed as fold reversion (Ratio of IC50(adriamycin alone) / IC50(adriamycin + modulator) at a concentration of 5 uM; assay type: functional, Homo sapiens
Method in brief: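 Human epidermoid KB-A1 cells (Pgp-overexpressing) were grown in RPMI 1640 with 10% FCS and 10 mM HEPES (pH 7.4). They were exposed for 4 days to adriamycin (nine graded concentrations, in triplicate) with or without 5 μM modulator. IC50 was read by the MTT assay. Fold reversion = IC50(ADR alone)/IC50(ADR + modulator).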

DC3F/AD [7] = assay: In vitro activity in DC-3F/AD cell line Ratio of IC50(actinomycin D alone) / IC50(actinomycin D + modulator) at a concentration of 10 uM
KB [8] = assay: Percent of cell viability remaining after incubating the cells with the modulator alone; assay type: functional, Homo sapiens; parameters: concentration or dose not given beside the values; method in brief: as §2
DC3F/AD [9] = assay: Percent of cell viability remaining after incubating with a 10 uM concentration; assay type: functional, Cricetulus griseus; method in brief: as §2

| SMILES | Increase (KB [1]) | Viability (DC3F/AD [2]) [%] | Increase (DC3F/AD [3]) | Fold reversion (DC3F/AD [4]) | Increase (DC3F/AD [5]) | Fold reversion (KB [6]) | Fold reversion (DC3F/AD [7]) | Viability (KB [8]) [%] | Viability (DC3F/AD [9]) [%] |
| --- | --- | --- | --- | --- | --- | --- | --- | --- | --- |
| C=CCNc1nc(NCC=C)nc(NCC(O)CN2CCC(NCC3c4ccccc4CCc4ccccc43)CC2)n1 (stereo unspecified) | 5.5 | 98 | 12.6 | 1 | 10.5 | <25 |  |  |  |
| C=CCNc1nc(NCC=C)nc(N2CCC(NCC(c3ccc(F)cc3)C3CCCCC3)CC2)n1 (stereo unspecified) | 48.1 | 85 | 34.6 | 1009 | 30.1 | 142 | <25 | 71 |  |
| C=CCNc1nc(NCC=C)nc(N2CCC(N(CC)C(c3ccc(F)cc3)c3ccc(F)cc3)CC2)n1 |  | 75 | 44.7 | 1008 | 42.7 |  | 1838 |  | 53 |
| C=CCNc1cc(N2CCC(NC(c3ccc(F)cc3)c3ccc(F)cc3)CC2)nc(NCC=C)n1.Cl.Cl |  | 49 |  | 1174 |  |  | <25 |  |  |
| C=CCNc1nc(NCC=C)nc(N2CCC(N(C)CC(c3ccccc3)c3ccccc3)CC2)n1 |  | 88 | 27.9 | 354 | 20.6 |  | 1418 |  | 85 |
| C=CCNc1nc(NCC=C)nc(NCCN2CCC(NC3c4ccccc4CCc4ccccc43)CC2)n1 | 14.5 | 38 | 18.3 | 64 | 10.4 | <25 | <25 |  |  |
| C=CCNc1nc(NCC=C)nc(NCC2CCN(CC3c4ccccc4CCc4ccccc43)CC2)n1 | 9.8 | 57 | 21 | 353 | 19.3 | 12 | <25 | 53 |  |
| C=CCNc1nc(NCC=C)nc(N2CCC(NCCC(c3ccc(OC)c(OC)c3)c3ccc(OC)c(OC)c3)CC2)n1 |  | 115 | 2.9 | 12 | 1.6 | 6 | 12 | 100 | 114 |
| C=CCNc1nc(NCC=C)nc(N2CCN(NC(=O)C3c4ccccc4CCc4ccccc43)CC2)n1 |  | 86 | 24.8 | 138 | 9.5 |  | 2174 |  | 67 |
| C=CCNc1nc(NCC=C)nc(N2CCN(CCC(c3ccccc3)c3ccccc3)CC2)n1 |  | 72 | 1.2 | 42 | 0 |  | 598 |  | 64 |
| C=CCNc1nc(NCC=C)nc(N2CCC(N(CC=C)C(c3ccc(F)cc3)c3ccc(F)cc3)CC2)n1 |  |  | 33.9 |  | 22.1 |  | 627 |  | 49 |
| C=CCNc1nc(NCC=C)nc(N2CCC(NCC(c3c(C)cccc3C)c3c(C)cccc3C)CC2)n1 |  | 100 | 35.5 | 93 | 28.9 |  | 374 |  | 84 |
| C=CCNc1nc(NCC=C)nc(N2CCC(NCC(c3ccccc3)(c3ccccc3)c3ccccc3)CC2)n1 |  | 59 |  | 57 |  |  | <25 |  |  |
| C=CCNc1nc(NCC=C)nc(N2CCC(NC(c3ccccc3)c3ccc(F)cc3)CC2)n1.Cl (stereo unspecified) |  | 72 | 19.4 | 732 | 10.5 |  | 1796 |  | 54 |
| C=CCNc1nc(NCC=C)nc(NN2CCN(C(c3ccc(F)cc3)c3ccc(F)cc3)CC2)n1 |  | 82 | 20.7 | 1932 | 18.3 |  | 5344 |  | 78 |
| C=CCNc1cc(N2CCC(NCC(c3ccccc3)c3ccccc3)CC2)nc(NCC=C)n1 |  | 67 | 16.3 | 472 | 15.1 |  | <25 |  |  |
| C=CCNc1nc(NCC=C)nc(N2CCC(NC(c3ccc(F)cc3)c3ccc(F)cc3)CC2)n1 |  | 76 | 25.1 | 388 | 16 |  | 1212 |  | 56 |

| SMILES | Increase (KB [1]) | Viability (DC3F/AD [2]) [%] | Increase (DC3F/AD [3]) | Fold reversion (DC3F/AD [4]) | Increase (DC3F/AD [5]) | Fold reversion (KB [6]) | Fold reversion (DC3F/AD [7]) | Viability (KB [8]) [%] | Viability (DC3F/AD [9]) [%] |
| --- | --- | --- | --- | --- | --- | --- | --- | --- | --- |
| C=CCNc1nc(NCC=C)nc(NC2CCN(C(c3ccc(F)cc3)c3ccc(F)cc3)CC2)n1 |  | 38 |  | 1654 |  | 22 | <25 | 40 |  |
| C=CCNc1nc(NCCC)nc(N2CCC(NC(c3ccc(F)cc3)c3ccc(F)cc3)CC2)n1.Cl.Cl |  |  | 25.5 |  | 19.8 |  | 2220 |  | 47 |
| C=CCNc1nc(NCC=C)nc(N2CCC(NCC34CCC(c5ccccc53)c3ccccc34)CC2)n1 | 22.2 | 90 | 30.7 | 96 | 20.2 | <25 | 422 |  | 87 |
| C=CCNc1nc(NCC=C)nc(N2CCC(NCC3c4ccccc4CCc4cc(OC)ccc43)CC2)n1 (stereo unspecified) | 72.6 | 73 |  | 1913 | 30.8 | 264 | <25 | 83 |  |
| C=CCNc1nc(NCC=C)nc(N2CCN(C(c3ccc(Cl)cc3)c3ccc(Cl)cc3)CC2)n1.CS(=O)(=O)O |  | 81 |  | 42 |  |  | 99 |  | 67 |
| C=CCNc1nc(N)nc(N2CCC(NCC3c4ccccc4CCc4ccccc43)CC2)n1 | 16.3 | 92 | 11 | 421 | 6.7 | 89 |  | 122 |  |
| C=CCNc1nc(NCC=C)nc(N2CCC(NCC(c3ccccc3)c3ccccc3)CC2)n1 |  | 90 | 34.7 | 753 | 31.3 |  | 1540 |  | 77 |
| C/C=C/CNc1nc(NC/C=C/C)nc(N2CCC(NC(c3ccc(F)cc3)c3ccc(F)cc3)CC2)n1.Cl.Cl |  | 82 |  | 146 |  |  | 339 |  | 43 |
| C=CCNc1nc(NCC=C)nc(N2CCC(SC(c3ccccc3)c3ccccc3)CC2)n1 |  | 90 | 28.3 | 380 |  |  | 1202 |  | 76 |
| C=CCNc1nc(NCC=C)nc(N2CCC(SCCC(c3ccccc3)c3ccccc3)CC2)n1 |  | 85 | 19.7 | 41 | 8 |  | 248 |  | 79 |
| C=CCNc1nc(NCC=C)nc(N2CCC(NCC3c4ccccc4CS(=O)(=O)c4ccccc43)CC2)n1 (stereo unspecified) |  | 90 |  | 27 |  |  | 2536 |  | 94 |
| C=CCNc1nc(NCCC)nc(N2CCC(NCCC(c3ccccc3)c3ccccc3)CC2)n1 |  |  | 27.2 | <25 | 17.9 |  | <25 |  |  |
| C=CCNc1nc(NCC=C)nc(NCC(O)CN2CCC(NC3c4ccccc4CCc4ccccc43)CC2)n1 (stereo unspecified) | 13 | 77 | 12.9 | 2 | 10.4 | <25 |  |  |  |
| C=CCNc1nc(NCC=C)nc(N2CCC(NCCC(c3ccccc3)c3ccccc3)CC2)n1 |  | 50 | 29.8 | 220 | 21.5 |  | <25 |  |  |
| C=CCNc1nc(NCC=C)nc(N2CCC(OC(c3ccc(F)cc3)c3ccc(F)cc3)CC2)n1.Cl |  | 70 | 16.1 | 290 | 11.4 |  | 969 |  | 56 |
| C=CCNc1nc(NCC=C)nc(N2CCN(CCCC(c3ccc(F)cc3)c3ccc(F)cc3)CC2)n1 |  | 50 |  | 171 |  |  | <25 |  |  |
| C=CCNc1nc(NCC=C)nc(NCCN2CCC(NCC3c4ccccc4CCc4ccccc43)CC2)n1 | 20.9 | 41 | 12.4 | 120 | 13.7 | <25 | <25 |  |  |
